Results from article PMC5335871 (Bioorganic & medicinal chemistry letters, 2016).

Legend:
[1] = biological target: T1, GPR35 (Homo sapiens, UniProt Q9HC97); format: cell-based; conditions: 10 μM Zaprinast as agonist
Procedure, shortened: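 Antagonism measured against a 10 μM Zaprinast agonist challenge in U2OS cells permanently expressing HA-GPR35a and βarr2-GFP. Concentration-effect curves for agonist-mediated receptor activation were analysed by nonlinear regression and fitted to sigmoidal dose-response curves to obtain IC50.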

[2] = biological target: T1, GPR35; conditions: read-out: IC50, antagonism at GPR35; previously identified screening hits; cited from earlier work

T1 sequence (Q9HC97 whole entry): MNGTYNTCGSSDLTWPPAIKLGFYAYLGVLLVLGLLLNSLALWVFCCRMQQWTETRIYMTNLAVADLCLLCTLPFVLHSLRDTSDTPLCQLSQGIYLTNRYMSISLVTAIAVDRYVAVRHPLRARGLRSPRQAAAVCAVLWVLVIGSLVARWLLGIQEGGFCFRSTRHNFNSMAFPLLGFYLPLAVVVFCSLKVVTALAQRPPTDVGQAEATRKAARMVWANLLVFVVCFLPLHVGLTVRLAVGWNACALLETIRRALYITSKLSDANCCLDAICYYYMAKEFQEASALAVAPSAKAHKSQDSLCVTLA

activity as GPR35 antagonist (in words) [1] | Compound | IC50 [2]
devoid of activity | O=C(Nc1ccc2nc(SCc3ccc(Cl)cc3)sc2c1)c1ccccc1C(=O)N1CCCCC1 [Compound 2] | 
devoid of activity | O=C(Nc1ccc2nc(SCc3ccc(Cl)cc3)sc2c1)c1ccccc1C(=O)N1CCCC1 [Compound 3] | 
inactive | O=C(Nc1ccc2nc(SCc3ccncc3)sc2c1)c1ccccc1C(=O)N1CCOCC1 [Compound 9] | 
 | CNC(=S)NN=Cc1c(C(=O)OC)cnn1-c1ccc(F)cc1F [Compound 13] | 0.16 µM
